Reference: ChEMBL document CHEMBL4689842, “EUbOPEN Chemogenomics Library wave 1” (2021)

Assays:
Assay type in all cases: toxicity, cell-based
[1] = system: Fibroblast; assay: Multiplex assay against human fibroblast
How it was run: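 Cells stained live at seeding with Hoechst33342, BioTracker Green Microtubule Cytoskeleton Dye, MitoTracker Red and Annexin V Alexa Fluor 680 were imaged on a CQ1 microscope at 37°C and 5% CO2 after compound addition. Their classification by CellPathfinder machine-learning gating ran from Hoechst high-intensity objects versus normal cells, to healthy, pyknosed or fragmented nuclei among normal cells, to mitotic or apoptotic among pyknosed cells. Tubulin, mitochondrial-mass and membrane-permeability phenotypes are per cents of healthy-nucleus cells.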

[2] = system: Fibroblast; assay: Incucyte cell viability with human fibroblast; settings: 10 µM, compound concentration 10 uM; further: filed as whole numbers so only -1 and 0 and 1 occur
[3] = system: U2OS; assay: Incucyte cell viability with U2OS; settings: human, 10 µM, compound concentration 10 uM; further: filed as whole numbers so only -1 and 0 and 1 occur
[4] = system: HEK-293T; assay: Incucyte cell viability with HEK293T; settings: human, 10 µM, compound concentration 10 uM; further: filed as whole numbers so only -1 and 0 and 1 occur
[5] = 12 h, 1 µM, compound concentration 1 uM, replicate 1
[6] = 12 h, 1 µM, compound concentration 1 uM, replicate 2
[7] = 12 h, 10 µM, compound concentration 10 uM, replicate 1
[8] = 12 h, 10 µM, compound concentration 10 uM, replicate 2
[9] = 24 h, 1 µM, compound concentration 1 uM, replicate 1
[10] = 24 h, 1 µM, compound concentration 1 uM, replicate 2
[11] = 24 h, 10 µM, compound concentration 10 uM, replicate 1
[12] = 24 h, 10 µM, compound concentration 10 uM, replicate 2
[13] = 48 h, 1 µM, compound concentration 1 uM, replicate 1
[14] = 48 h, 1 µM, compound concentration 1 uM, replicate 2
[15] = 48 h, 10 µM, compound concentration 10 uM, replicate 1
[16] = 48 h, 10 µM, compound concentration 10 uM, replicate 2
[17] = 0 h, replicate number 2, timepoint 0 hours
[18] = 6 h, replicate number 1, timepoint 6 hours
[19] = 12 h, replicate number 1, timepoint 12 hours
[20] = 18 h, replicate number 1, timepoint 18 hours
[21] = 24 h, replicate number 1, timepoint 24 hours

CC(=O)c1cc(-c2cc(C(=O)NC3CC3)ccc2C)c2ncccn12
Population Apoptotic (%) [1, 5]: 68% | Population Fragmented Nuclei (%) [1, 5]: 28% | Population Healthy Nuclei (%) [1, 5]: 35% | Population Hoechst High Intensity Objects (%) [1, 5]: 16% | Population Membrane Permeable-Phenotype (%) [1, 5]: 42% | Population Mitochondria Different-Phenotype (%) [1, 5]: 3% | Population Mitotic Cells (%) [1, 5]: 31% | Population Normal (%) [1, 5]: 83% | Population Pyknosed Nuclei (%) [1, 5]: 36% | Population Tubulin-Different-Phenotype (%) [1, 5]: 42% | Total Cell Count [1, 5]: 96 | Population Apoptotic (%) [1, 6]: 66% | Population Fragmented Nuclei (%) [1, 6]: 8% | Population Healthy Nuclei (%) [1, 6]: 85% | Population Hoechst High Intensity Objects (%) [1, 6]: 7% | Population Membrane Permeable-Phenotype (%) [1, 6]: 2% | Population Mitochondria Different-Phenotype (%) [1, 6]: 7% | Population Mitotic Cells (%) [1, 6]: 33% | Population Normal (%) [1, 6]: 92% | Population Pyknosed Nuclei (%) [1, 6]: 6% | Population Tubulin-Different-Phenotype (%) [1, 6]: 19% | Total Cell Count [1, 6]: 73 | Population Apoptotic (%) [1, 7]: 60% | Population Fragmented Nuclei (%) [1, 7]: 20% | Population Healthy Nuclei (%) [1, 7]: 40% | Population Hoechst High Intensity Objects (%) [1, 7]: 25% | Population Membrane Permeable-Phenotype (%) [1, 7]: 30% | Population Mitochondria Different-Phenotype (%) [1, 7]: 23% | Population Mitotic Cells (%) [1, 7]: 39% | Population Normal (%) [1, 7]: 75% | Population Pyknosed Nuclei (%) [1, 7]: 39% | Population Tubulin-Different-Phenotype (%) [1, 7]: 50% | Total Cell Count [1, 7]: 140 | Population Fragmented Nuclei (%) [1, 8]: 11% | Population Healthy Nuclei (%) [1, 8]: 84% | Population Hoechst High Intensity Objects (%) [1, 8]: 4% | Population Membrane Permeable-Phenotype (%) [1, 8]: 3% | Population Mitochondria Different-Phenotype (%) [1, 8]: 8% | Population Mitotic Cells (%) [1, 8]: 40% | Population Normal (%) [1, 8]: 95% | Population Pyknosed Nuclei (%) [1, 8]: 5% | Population Tubulin-Different-Phenotype (%) [1, 8]: 17% | Total Cell Count [1, 8]: 52 | Population Apoptotic (%) [1, 9]: 66% | Population Fragmented Nuclei (%) [1, 9]: 25% | Population Healthy Nuclei (%) [1, 9]: 45% | Population Hoechst High Intensity Objects (%) [1, 9]: 15% | Population Membrane Permeable-Phenotype (%) [1, 9]: 51% | Population Mitochondria Different-Phenotype (%) [1, 9]: 7% | Population Mitotic Cells (%) [1, 9]: 33% | Population Normal (%) [1, 9]: 84% | Population Pyknosed Nuclei (%) [1, 9]: 29% | Population Tubulin-Different-Phenotype (%) [1, 9]: 43% | Total Cell Count [1, 9]: 108 | Population Apoptotic (%) [1, 10]: 0% | Population Fragmented Nuclei (%) [1, 10]: 3% | Population Healthy Nuclei (%) [1, 10]: 91% | Population Hoechst High Intensity Objects (%) [1, 10]: 4% | Population Membrane Permeable-Phenotype (%) [1, 10]: 3% | Population Mitochondria Different-Phenotype (%) [1, 10]: 9% | Population Mitotic Cells (%) [1, 10]: 100% | Population Normal (%) [1, 10]: 95% | Population Pyknosed Nuclei (%) [1, 10]: 5% | Population Tubulin-Different-Phenotype (%) [1, 10]: 12% | Total Cell Count [1, 10]: 70 | Population Apoptotic (%) [1, 11]: 57% | Population Fragmented Nuclei (%) [1, 11]: 21% | Population Healthy Nuclei (%) [1, 11]: 47% | Population Hoechst High Intensity Objects (%) [1, 11]: 15% | Population Membrane Permeable-Phenotype (%) [1, 11]: 24% | Population Mitochondria Different-Phenotype (%) [1, 11]: 9% | Population Mitotic Cells (%) [1, 11]: 42% | Population Normal (%) [1, 11]: 84% | Population Pyknosed Nuclei (%) [1, 11]: 31% | Population Tubulin-Different-Phenotype (%) [1, 11]: 65% | Total Cell Count [1, 11]: 151 | Population Apoptotic (%) [1, 12]: 48% | Population Fragmented Nuclei (%) [1, 12]: 11% | Population Healthy Nuclei (%) [1, 12]: 63% | Population Hoechst High Intensity Objects (%) [1, 12]: 2% | Population Membrane Permeable-Phenotype (%) [1, 12]: 8% | Population Mitochondria Different-Phenotype (%) [1, 12]: 12% | Population Mitotic Cells (%) [1, 12]: 51% | Population Normal (%) [1, 12]: 97% | Population Pyknosed Nuclei (%) [1, 12]: 24% | Population Tubulin-Different-Phenotype (%) [1, 12]: 18% | Total Cell Count [1, 12]: 62 | Population Apoptotic (%) [1, 13]: 42% | Population Fragmented Nuclei (%) [1, 13]: 40% | Population Healthy Nuclei (%) [1, 13]: 46% | Population Hoechst High Intensity Objects (%) [1, 13]: 10% | Population Membrane Permeable-Phenotype (%) [1, 13]: 34% | Population Mitochondria Different-Phenotype (%) [1, 13]: 2% | Population Mitotic Cells (%) [1, 13]: 57% | Population Normal (%) [1, 13]: 89% | Population Pyknosed Nuclei (%) [1, 13]: 13% | Population Tubulin-Different-Phenotype (%) [1, 13]: 20% | Total Cell Count [1, 13]: 119 | Population Apoptotic (%) [1, 14]: 33% | Population Fragmented Nuclei (%) [1, 14]: 30% | Population Healthy Nuclei (%) [1, 14]: 66% | Population Hoechst High Intensity Objects (%) [1, 14]: 7% | Population Membrane Permeable-Phenotype (%) [1, 14]: 12% | Population Mitochondria Different-Phenotype (%) [1, 14]: 1% | Population Mitotic Cells (%) [1, 14]: 66% | Population Normal (%) [1, 14]: 92% | Population Pyknosed Nuclei (%) [1, 14]: 3% | Population Tubulin-Different-Phenotype (%) [1, 14]: 32% | Total Cell Count [1, 14]: 101 | Population Apoptotic (%) [1, 15]: 52% | Population Fragmented Nuclei (%) [1, 15]: 30% | Population Healthy Nuclei (%) [1, 15]: 51% | Population Hoechst High Intensity Objects (%) [1, 15]: 17% | Population Membrane Permeable-Phenotype (%) [1, 15]: 27% | Population Mitochondria Different-Phenotype (%) [1, 15]: 6% | Population Mitotic Cells (%) [1, 15]: 47% | Population Normal (%) [1, 15]: 82% | Population Pyknosed Nuclei (%) [1, 15]: 17% | Population Tubulin-Different-Phenotype (%) [1, 15]: 45% | Total Cell Count [1, 15]: 145 | Population Apoptotic (%) [1, 16]: 75% | Population Fragmented Nuclei (%) [1, 16]: 26% | Population Healthy Nuclei (%) [1, 16]: 69% | Population Hoechst High Intensity Objects (%) [1, 16]: 9% | Population Membrane Permeable-Phenotype (%) [1, 16]: 16% | Population Mitochondria Different-Phenotype (%) [1, 16]: 8% | Population Mitotic Cells (%) [1, 16]: 25% | Population Normal (%) [1, 16]: 90% | Population Pyknosed Nuclei (%) [1, 16]: 4% | Population Tubulin-Different-Phenotype (%) [1, 16]: 35% | Total Cell Count [1, 16]: 107 | Growth Rate [2, 17]: 1 | Growth Rate [2, 18]: 0 | Growth Rate [2, 19]: 0 | Growth Rate [2, 20]: 0 | Growth Rate [2, 21]: 0 | Growth Rate ([3]; 0 h, replicate number 1, timepoint 0 hours): 0 | Growth Rate [3, 18]: 0 | Growth Rate [3, 19]: 0 | Growth Rate [3, 20]: 0 | Growth Rate [3, 21]: 0 | Growth Rate [4, 17]: 1 | Growth Rate [4, 18]: 0 | Growth Rate [4, 19]: 0 | Growth Rate [4, 20]: 0 | Growth Rate [4, 21]: 0
